Assay results: ChEMBL document CHEMBL4376838, “Discovery of Novel Celastrol Derivatives as Hsp90-Cdc37 Interaction Disruptors with Antitumor Activity” (J Med Chem, 2019)
The source made the active and inactive calls. No cut-off for these calls is given here.

What was measured:
MCF7 = assay: Antiproliferative activity against human MCF7 cells assessed as inhibition of cell growth incubated for 48 hrs by MTT assay; format: functional, cell-based; conditions: MCF7, 48 h
Summary of the method: (§1)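 MTT read-out. Cells seeded at 5.0 × 10⁴ cells/ml and cultured 24 h, then exposed to the drug over a range of concentrations for 48 h, with matching DMSO as control. MTT (5 mg/ml) added for 4 h, supernatant removed, formazan dissolved in DMSO, OD read at 570 nm. Run in triplicate, mean ± SD (n = 3).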

HOS = assay: Antiproliferative activity against human HOS cells assessed as inhibition of cell growth incubated for 48 hrs by MTT assay; format: functional, cell-based; summary of the method: as §1
[1] = biological target: T1, Hsp90 co-chaperone Cdc37 (Homo sapiens) (UniProt Q16543); assay: Inhibition of Cdc37 in human A549 cells assessed as disruption of HSP90 alpha-Cdc37 interaction by measuring decrease in Cdc37 protein level at 5 uM incubated for 6 hrs by immunoprecipitation based immunoblot analysis; format: cell-based
T1 sequence (whole entry): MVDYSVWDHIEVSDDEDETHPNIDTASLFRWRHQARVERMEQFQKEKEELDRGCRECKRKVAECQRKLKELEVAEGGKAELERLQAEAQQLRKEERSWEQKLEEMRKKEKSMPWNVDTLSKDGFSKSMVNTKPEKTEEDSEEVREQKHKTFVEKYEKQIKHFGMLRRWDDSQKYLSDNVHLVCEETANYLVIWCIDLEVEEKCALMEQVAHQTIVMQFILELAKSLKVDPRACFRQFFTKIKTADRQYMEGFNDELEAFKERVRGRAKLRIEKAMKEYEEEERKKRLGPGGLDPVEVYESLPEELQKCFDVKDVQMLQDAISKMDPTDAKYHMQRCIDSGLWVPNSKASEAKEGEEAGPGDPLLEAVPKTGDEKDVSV
Summary of the method: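 A549 cells (5×10^5 per 6 cm dish) were grown 24 h, then treated with 5 μM compound or DMSO for 6 h. Lysates were immunoprecipitated with Hsp90α antibody, and co-precipitated Cdc37 and Hsp90 were detected by Western blot. Mean ± SD, n = 3.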

[2] = biological target: T1, Hsp90 co-chaperone Cdc37 (Homo sapiens); assay: Binding affinity to Cdc37 in human A549 cells assessed as inhibition of HSP90-Cdc37 interaction by measuring decrease in CDK4 protein level at 5 uM incubated for 12 hrs by Western blot analysis; format: cell-based
Summary of the method: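 A549 cells seeded 5×10^5 per 6 cm dish, grown 12 h, then exposed to compound or DMSO for 12 h. Lysates adjusted to 3 mg/ml protein (BCA), run on 10% SDS-PAGE, immunoblotted for p-Akt and Cdk4. Band levels quantified against Hsp90 loading control. Three separate experiments, mean ± SD.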

[3] = biological target: T1, Hsp90 co-chaperone Cdc37 (Homo sapiens); assay: Binding affinity to full length CDC37 (unknown origin) assessed as reduction in absorption at 440 nm reaching equilibrium within 15 mins at 100 uM by UV absorption analysis; conditions: in the assay text read “within 5 mins” for “within 15 mins”
Summary of the method: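 Compound (100 μM) mixed with GSH (100 μM), Cdc37 (1.5 μM) or Hsp90 (1.5 μM) in PBS containing 1% DMSO, incubated at 37 °C for 0, 5, 15 and 30 min. UV spectra scanned 200-500 nm, with absorbance at 440 nm compared against the 0 min value (A/A0). Mean ± SD, n = 3.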

A549 [4] = assay: Antiproliferative activity against human A549 cells assessed as inhibition of cell growth at 0.5 uM incubated for 48 hrs in presence of methyl thioglycolate by MTT assay relative to control; format: functional; conditions: A549, 48 h, read-out: GI
[5] = biological target: T1, Hsp90 co-chaperone Cdc37 (Homo sapiens); assay: Binding affinity to Cdc37 in human A549 cells assessed as inhibition of HSP90-Cdc37 interaction by measuring increase in BAX protein level at 1.25 to 5 uM incubated for 12 hrs by Western blot analysis; format: cell-based
Summary of the method: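 A549 cells (5×10^5 per 6 cm dish) were allowed to settle 12 h, then treated with DMSO or compound at the indicated concentrations for 12 h. Lysates were adjusted to 3 mg/ml protein by BCA and resolved on 10% SDS-PAGE, then Western blotted. β-actin or Hsp90 served as the loading control. Three separate experiments, mean ± SD.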

A549 [6] = assay: Induction of mitochondrial membrane potential loss in human A549 cells assessed as cells with depolarized mitochondria by measuring increase in J-monomer green fluorescence intensity at 0.2 uM incubated for 24 hrs by JC1 staining based fluorescence microscopic method (reference value: 1.5%); format: functional
A549 [7] = assay: Induction of morphological apoptosis in human A549 cells assessed as decrease in cell density incubated for 48 hrs by Hoechst 33342 and PI staining based fluorescence microscopic method; format: functional
Summary of the method: (§2)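 A549 cells (4×10^5 per 6 cm dish) were grown 24 h, then exposed to compound at the indicated concentrations or DMSO for 48 h. After PBS washes, cells were stained with Hoechst 33342 (10 µg/ml) plus PI for 5 min at room temperature in the dark and imaged by fluorescence microscopy for nuclear morphology.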

A549 [8] = assay: Induction of morphological apoptosis in human A549 cells assessed as increase in cells with chromatin condensation at 0.3 to 1.2 uM incubated for 48 hrs by Hoechst 33342 and PI staining based fluorescence microscopic method; format: functional, cell-based; summary of the method: as §2
A549 [9] = assay: Induction of apoptosis in human A549 cells assessed as necrotic cells at 0.3 uM incubated for 48 hrs by Annexin V-FITC and PI staining based flow cytometric analysis (reference value: 1.0%); format: functional
A549 [10] = assay: Induction of apoptosis in human A549 cells assessed as necrotic cells at 0.6 uM incubated for 48 hrs by Annexin V-FITC and PI staining based flow cytometric analysis (reference value: 1.0%); format: functional
A549 [11] = assay: Induction of apoptosis in human A549 cells assessed as necrotic cells at 1.2 uM incubated for 48 hrs by Annexin V-FITC and PI staining based flow cytometric analysis (reference value: 1.0%); format: functional
Summary of the method: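 A549 cells (4×10^5 per 6 cm dish) cultured 24 h, then treated 48 h with compound or DMSO. Cells gently harvested, washed twice in cold PBS, resuspended in binding buffer with Annexin V and PI, stained 15 min at room temperature in the dark, analysed by flow cytometry. Mean ± SD, n = 3.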

A549 [12] = assay: Induction of apoptosis in human A549 cells assessed as increase in late apoptotic cells incubated for 48 hrs by Annexin V-FITC and PI staining based flow cytometric analysis; format: functional, cell-based
A549 [13] = assay: Induction of cell cycle arrest in human A549 cells assessed as accumulation at G2 phase at 0.2 uM incubated for 24 hrs by PI staining based flow cytometric analysis (reference value: 19.37%); format: functional
Summary of the method: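 A549 cells (4×10^5 per 6 cm dish) were grown 24 h, then exposed to compound (0.2, 0.4, 0.8 μM) or DMSO for 24 h. Cells fixed in 75% ethanol at −20 °C for at least 12 h, treated with RNase A at 37 °C for 30 min, then stained with PI for 15 min in the dark. Analysed by flow cytometry, mean ± SD, n = 3.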

A549 [14] = assay: Induction of mitochondrial membrane potential loss in human A549 cells assessed as cells with depolarized mitochondria by measuring increase in J-monomer green fluorescence intensity at 0.4 uM incubated for 24 hrs by JC1 staining based fluorescence microscopic method (reference value: 1.5%); format: functional

IC50 (MCF7): 640 nM | inhibition [1]: Active | inhibition [2]: Active | Activity [3]: Active | inhibition [5]: Active
Compound: CC1=C(O)C(=O)C=C2C1=CC=C1[C@@]2(C)CC[C@@]2(C)[C@@H]3C[C@](C)(C(=O)OCCCOC(=O)/C=C(\C#N)c4ccc(F)cc4)CC[C@]3(C)CC[C@]12C
IC50 (HOS): 900 nM | inhibition of growth at 0.5 µM (A549 [4]): 68.3% | Activity (A549 [6]): 15.7% | Activity (A549 [7]): Dose-dependent effect | Activity (A549 [8]): Active | Activity (A549 [9]): 3.3% | Activity (A549 [10]): 6% | Activity (A549 [11]): 8.2% | Activity (A549 [12]): Dose-dependent effect | Activity (A549 [13]): 16.78% | Activity (A549 [14]): 18.7%
